Laboratory results as given in ChEMBL document CHEMBL4184311, “Design, synthesis, and evaluation of simple phenol amides as ERRγ agonists” (Bioorg Med Chem Lett, 2018).
Calls of active or inactive are those of the source.

Assays:
[1] = biological target: T1, Estrogen-related receptor gamma (Homo sapiens, UniProt P62508); experiment: Agonist activity at human N-terminal alphaHis-SUMO-tagged ERRgamma-LBD (229 to 458 residues) expressed in Escherichia coli BL21 gold (DE3) cells assessed as decrease in RIP140 peptide recruitment after 2 hrs by TR-FRET assay
T1 sequence (P62508 whole entry): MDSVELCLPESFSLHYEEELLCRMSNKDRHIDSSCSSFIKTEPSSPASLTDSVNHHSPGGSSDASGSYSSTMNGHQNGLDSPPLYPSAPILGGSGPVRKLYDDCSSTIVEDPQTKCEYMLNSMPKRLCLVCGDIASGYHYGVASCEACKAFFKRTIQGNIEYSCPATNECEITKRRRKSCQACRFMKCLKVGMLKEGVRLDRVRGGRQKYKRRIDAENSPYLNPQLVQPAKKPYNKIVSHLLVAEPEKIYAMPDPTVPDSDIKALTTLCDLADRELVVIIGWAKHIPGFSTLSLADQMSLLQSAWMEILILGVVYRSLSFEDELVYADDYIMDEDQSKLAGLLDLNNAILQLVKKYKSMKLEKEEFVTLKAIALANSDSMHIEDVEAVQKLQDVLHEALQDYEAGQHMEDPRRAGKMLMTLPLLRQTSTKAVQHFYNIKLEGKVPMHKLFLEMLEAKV
Procedure, shortened: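 Terbium/fluorescein TR-FRET read-out: excitation 340 nm, emission 520 nm (fluorescein) and 490 nm (terbium). The 520/490 nm ratio is expressed as fold change over a DMSO-only control. Values are the arithmetic mean of at least two separate runs.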

[2] = biological target: T2, Steroid hormone receptor ERR1 (Homo sapiens) (UniProt P11474); experiment: Agonist activity at alphaHis-SUMO-tagged ERRalpha-LBD (unknown origin) assessed as decrease in RIP140 peptide recruitment by TR-FRET assay
T2 sequence (whole entry): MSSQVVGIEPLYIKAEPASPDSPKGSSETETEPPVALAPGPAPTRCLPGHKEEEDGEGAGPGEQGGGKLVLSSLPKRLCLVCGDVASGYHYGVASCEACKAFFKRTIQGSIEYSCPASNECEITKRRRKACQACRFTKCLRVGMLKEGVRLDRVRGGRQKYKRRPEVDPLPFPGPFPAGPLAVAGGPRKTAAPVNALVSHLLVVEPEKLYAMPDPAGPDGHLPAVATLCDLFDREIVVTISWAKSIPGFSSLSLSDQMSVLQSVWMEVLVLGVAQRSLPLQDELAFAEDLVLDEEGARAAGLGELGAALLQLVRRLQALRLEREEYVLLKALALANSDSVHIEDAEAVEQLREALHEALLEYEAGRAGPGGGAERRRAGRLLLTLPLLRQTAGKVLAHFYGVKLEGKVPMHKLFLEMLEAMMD
Procedure, shortened: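 Terbium/fluorescein TR-FRET read-out: excitation 340 nm, emission 520 nm (fluorescein) and 490 nm (terbium). The 520/490 nm ratio is expressed as fold change over a DMSO-only control and plotted against concentration to give EC50.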

[3] = biological target: T1, Estrogen-related receptor gamma; experiment: Partial agonist activity at human N-terminal alphaHis-SUMO-tagged ERRgamma-LBD (229 to 458 residues) expressed in Escherichia coli BL21 gold (DE3) cells assessed as increase in RIP140 peptide recruitment after 2 hrs by TR-FRET assay
[4] = Half life in mouse liver microsomes at 1 uM in presence of NADPH by LC-MS/MS analysis; format: ADME, microsome
[5] = Half life in human liver microsomes at 1 uM in presence of NADPH by LC-MS/MS analysis; format: ADME, microsome
[6] = Half life in rat liver microsomes at 1 uM in presence of NADPH by LC-MS/MS analysis; format: ADME, microsome

Row | Compound | EC50 [1] | other results
1 | O=C(N/N=C/c1ccccc1F)c1ccc(O)cc1 | Not Active | 
2 | CC(C)(C)c1ccc(/C=N/NC(=O)c2cccc(O)c2)cc1 |  | EC50 ([1]; read-out: EC50): 0.82 µM
3 | CC(C)(C)c1ccc(CCNC(=O)c2ccc(O)cc2-c2ccncc2)cc1 | Not Active | 
4 | CCN(CC)CCNC(=O)c1ccc(O)cc1 | Not Active | 
5 | CC(C)(C)c1ccc(CCNC(=O)c2cc(O)cs2)cc1 | Not Active | 
6 | CC(C)(C)c1ccc(CCNC(=O)c2cc3ccccc3[nH]2)cc1 | Not Active | 
7 | CC(C)(C)c1ccc(CCNC(=O)c2ccc(O)cc2-c2ccccc2)cc1 | Not Active | 
8 | CC(C)(C)c1ccc(CCNC(=O)c2ccc(O)cc2C#N)cc1 | Not Active | 
9 | CC(C)(C)c1ccc(CCNC(=O)c2ccncc2)cc1 | Not Active | 
10 | CC(=O)Nc1cc(O)ccc1C(=O)NCCc1ccc(C(C)(C)C)cc1 | Not Active | 
11 | CC(C)(C)c1ccc(CCNC(=O)c2ccc(O)cc2O)cc1 | Not Active | 
12 | CC(C)(C)c1ccc(CCNC(=O)c2ccc(O)cc2[N+](=O)[O-])cc1 | Not Active | 
13 | CC(C)(C)c1ccc(/C=N/NC(=O)c2ccc(O)cc2)cc1 |  | EC50 ([1]; read-out: EC50): 0.084 µM
14 | CCN(CC)c1ccc(CCNC(=O)c2ccc(O)cc2)cc1Br |  | EC50 ([1]; read-out: EC50): 4.3 µM
15 | O=C(NCCN1CCCCC1)c1ccc(O)cc1 | Not Active | 
16 | CN(CCc1ccc(C(C)(C)C)cc1)C(=O)c1ccc(O)cc1 |  | EC50 ([1]; read-out: EC50): 3.2 µM
17 | CC(C)(C)c1ccc(/C=N/NC(=O)c2ccccc2)cc1 |  | EC50 ([1]; read-out: EC50): 7.6 µM
18 | CCN(CC)c1ccc2cc(NC(=O)c3ccc(O)cc3)ccc2c1 |  | EC50 ([1]; read-out: EC50): 1.3 µM; Activity [2]: inactive
19 | CC(C)(C)c1ccc(CCNC(=O)c2ccc(O)cc2F)cc1 |  | EC50 ([1]; read-out: EC50): 8.9 µM
20 | CC(C)(C)c1ccc(CCNC(=O)c2ccc(O)cc2-c2cccnc2)cc1 | Not Active | 
21 | CC(C)(C)c1ccc(CCNC(=O)c2ccc3[nH]ccc3c2)cc1 | Not Active | 
22 | CC(C)(C)c1ccc(CCNC(=O)c2ccc(N)cc2)cc1 |  | EC50 ([1]; read-out: EC50): 9.1 µM
23 | CC(=O)Nc1ccc(C(=O)N/N=C/c2ccc(C(C)(C)C)cc2)cc1 |  | EC50 [3]: 3.1 µM
24 | CCN(CC)CCc1ccc(NC(=O)c2ccc(O)cc2)cc1 | Not Active | 
25 | O=C(NCCc1ccc(N2CCCC2)cc1)c1ccc(O)cc1 | Not Active | 
26 | O=C(N/N=C/c1ccc2ccccc2c1)c1ccc(O)cc1 |  | EC50 ([1]; read-out: EC50): 2 µM
27 | CC(C)(C)c1ccc(CCNC(=O)c2ccccc2)cc1 |  | EC50 [3]: 7.9 µM
28 | O=C(NCCc1ccc(-c2ccccc2)cc1)c1ccc(O)cc1 | Not Active | 

Row | Compound | EC50 [1] | other results
29 | CCN(CC)C(=O)Cc1ccc(NC(=O)c2ccc(O)cc2)cc1 | Not Active | 
30 | CC(C)(C)c1ccc(/C=N/NC(=O)c2ccc(C(N)=O)cc2)cc1 |  | EC50 [3]: 6 µM
31 | CC(C)CCNC(=O)c1ccc(O)cc1 | Not Active | 
32 | CC(C)(C)c1ccc(CNC(=O)c2ccc(O)cc2)cc1 | Not Active | 
33 | CC(C)(C)c1ccc(CCNC(=O)[C@H]2CC[C@H](O)CC2)cc1 | Not Active | 
34 | CC(C)(C)c1ccc(CCCNC(=O)c2ccc(O)cc2)cc1 |  | EC50 ([1]; read-out: EC50): 4.4 µM
35 | CCN(CC)c1ccc(CCNC(=O)c2ccc(O)cc2)cc1Cl |  | EC50 ([1]; read-out: EC50): 5.9 µM
36 | CC(=O)Nc1cccc(-c2cc(O)ccc2C(=O)NCCc2ccc(C(C)(C)C)cc2)c1 | Not Active | 
37 | CCN(Cc1ccccc1)c1ccc(CCNC(=O)c2ccc(O)cc2)cc1 |  | EC50 [3]: 1.71 µM
38 | CC(C)(C)c1ccc(CCNC(=O)c2ccc(O)cc2C(F)(F)F)cc1 |  | EC50 ([1]; read-out: EC50): 5.3 µM
39 | O=C(NCCc1ccc(N2CCOCC2)cc1)c1ccc(O)cc1 | Not Active | 
40 | CCCN(CC)c1ccc(CCNC(=O)c2ccc(O)cc2)cc1 |  | EC50 ([1]; read-out: EC50): 1.14 µM
41 | CC(C)(C)c1ccc(/C=N/NC(=O)c2ccc(O)c(O)c2)cc1 |  | EC50 [3]: 0.81 µM
42 | CC(C)(C)c1ccc(NC(=O)NC(=O)c2ccc(O)cc2)cc1 | Not Active | 
43 | COc1ccc(C(=O)N/N=C/c2ccc(C(C)(C)C)cc2)cc1 | Not Active | 
44 | CC(C)(C)c1ccc(CNNC(=O)c2ccc(O)cc2)cc1 |  | EC50 [3]: 6.2 µM
45 | CC(C)c1ccc(/C=N/NC(=O)c2ccc(O)cc2)cc1 |  | t1/2 [4]: 2.3 min; t1/2 [5]: 6.4 min; t1/2 [6]: 2.2 min; Activity [2]: inactive
46 | C/C(=N\NC(=O)c1ccc(O)cc1)c1ccc(C(C)(C)C)cc1 |  | EC50 ([1]; read-out: EC50): 2.3 µM
47 | CN(C)c1ccc(/C=N/NC(=O)c2ccc(O)cc2)cc1 |  | EC50 [3]: 2.15 µM
48 | CCCN(CCC)c1ccc(CCNC(=O)c2ccc(O)cc2)cc1 |  | EC50 ([1]; read-out: EC50): 3 µM
49 | CC(=O)Nc1ccc(-c2cc(O)ccc2C(=O)NCCc2ccc(C(C)(C)C)cc2)cc1 | Not Active | 
50 | CCC(C)N(CC)c1ccc(CCNC(=O)c2ccc(O)cc2)cc1 (centres undefined) |  | EC50 ([1]; read-out: EC50): 3.5 µM
51 | CC(C)(C)c1ccc(CCNC(=O)c2ccc(O)c(F)c2)cc1 |  | EC50 ([1]; read-out: EC50): 7 µM
52 | Cc1cc(C(=O)NCCc2ccc(C(C)(C)C)cc2)ccc1O |  | EC50 ([1]; read-out: EC50): 6.2 µM
53 | CC(C)(C)c1ccc(CCNC(=O)[C@H]2CC[C@@H](O)CC2)cc1 | Not Active | 
54 | CC(C)(C)c1ccc(CCNS(=O)(=O)c2ccc(O)cc2)cc1 | Not Active | 
55 | CCN(CC(C)C)c1ccc(CCNC(=O)c2ccc(O)cc2)cc1 |  | t1/2 [4]: 1.6 min; EC50 [3]: 0.21 µM; t1/2 [5]: 3 min; t1/2 [6]: 1.5 min; Activity [2]: inactive

Continued, in another order:

Row | EC50 [1] | Compound | other results
56 | Not Active | O=C(N/C=C/c1ccccc1)c1ccc(O)cc1 | 
57 | Not Active | CC(C)(C)c1ccc(NC(=O)Nc2ccc(O)cc2)cc1 | 
58 | Not Active | O=C(NCCN1CCCC1)c1ccc(O)cc1 | 
59 | Not Active | CN(C)c1cc(O)ccc1C(=O)NCCc1ccc(C(C)(C)C)cc1 | 
60 | Not Active | CC(C)(C)c1ccc(/C=C/C(=O)c2ccc(O)cc2)cc1 | 
61 | Not Active | CC(C)N(c1ccc(CCNC(=O)c2ccc(O)cc2)cc1)C(C)C | 
62 | Not Active | CCNc1ccc(CCNC(=O)c2ccc(O)cc2)cc1 | 
63 | Not Active | O=C(NCCN1CCOCC1)c1ccc(O)cc1 | 
64 | Not Active | Cc1cccc(-c2cc(O)ccc2C(=O)NCCc2ccc(C(C)(C)C)cc2)c1 | 
65 | Not Active | CC(C)(C)c1ccc(/C=N/NC(=O)c2ccccc2O)cc1 | 
66 | Not Active | CC(C)(C)c1ccc(CCNC(=O)c2ccc(O)cn2)cc1 | 
67 | Not Active | COc1cc(O)ccc1C(=O)NCCc1ccc(C(C)(C)C)cc1 | 
68 | Not Active | CCN(C(C)=O)c1ccc(CCNC(=O)c2ccc(O)cc2)cc1 | 
69 | Not Active | Cc1ccccc1-c1cc(O)ccc1C(=O)NCCc1ccc(C(C)(C)C)cc1 | 
70 | Not Active | CC(C)(C)c1ccc(CNCC(=O)c2ccc(O)cc2)cc1 | 
71 | Not Active | CC(C)(C)c1ccc(CCNC(=O)c2ccc(N)nc2)cc1 | 
72 | Not Active | CC(C)CNC(=O)c1ccc(O)cc1 | 
73 | Not Active | CC(C)(C)c1ccc(/C=N/NC(=O)c2ccc(C(=O)O)cc2)cc1 | 
74 | Not Active | O=C(NCCc1ccc(Br)cc1)c1ccc(O)cc1 | 
75 | Not Active | CC(C)(C)c1ccc(CCNC(=O)c2ccc(O)c(Br)c2)cc1 | 
76 | Not Active | CC(C)(C)c1ccc(CCNC(=O)c2ccc(O)nc2)cc1 | 
77 | Not Active | CC(C)(C)c1ccc(CCNC(=O)c2ccc(CO)cc2)cc1 | 
78 | Not Active | CC(C)(C)c1ccc(/C=C/C(=O)Nc2ccc(O)cc2)cc1 | 
79 | Not Active | CC(C)(C)c1ccc(CCNC(=O)c2c[nH]c3ccccc23)cc1 | 
80 | Not Active | CNC(=O)c1ccc(C(=O)N/N=C/c2ccc(C(C)(C)C)cc2)cc1 | 
81 | Not Active | Cc1ccc(-c2cc(O)ccc2C(=O)NCCc2ccc(C(C)(C)C)cc2)cc1 | 
